These results are taken from ChEMBL document CHEMBL1124914, “Novel inhibitors of human renin. Cyclic peptides based on the tetrapeptide sequence Glu-D-Phe-Lys-D-Trp” (J Med Chem, 1990).

The target of test [1] is T1, Renin (Homo sapiens) (UniProt P00797).
T1 sequence (whole entry): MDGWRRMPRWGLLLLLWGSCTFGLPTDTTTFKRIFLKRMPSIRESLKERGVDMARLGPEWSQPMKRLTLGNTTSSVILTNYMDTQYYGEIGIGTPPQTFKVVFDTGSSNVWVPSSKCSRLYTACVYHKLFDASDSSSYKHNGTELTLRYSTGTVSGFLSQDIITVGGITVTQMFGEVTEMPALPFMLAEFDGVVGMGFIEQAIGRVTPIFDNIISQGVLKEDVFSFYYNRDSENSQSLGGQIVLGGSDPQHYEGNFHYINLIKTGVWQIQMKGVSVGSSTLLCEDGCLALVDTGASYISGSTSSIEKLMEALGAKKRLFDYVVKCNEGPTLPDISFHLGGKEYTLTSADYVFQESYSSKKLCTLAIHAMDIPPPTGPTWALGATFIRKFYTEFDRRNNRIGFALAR
In words: Tested for inhibition against human renin at a concentration of 100 uM; Inactive. The method, boiled down: (§1)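 Partially purified human renal renin with human angiotensinogen partially purified from volunteer plasma (ammonium sulfate fractionation, DEAE-Sephacel). Final mix: 50 mM phosphate pH 7.0, 3 mM EDTA, 3 mM 8-hydroxyquinoline, 0.5 mM PMSF, 0.1% azide, 0.1% BSA, 1% DMSO. […] Incubation 120 min at 30 °C, stopped on ice. Angiotensin I measured by radioimmunoassay; percent inhibition of vehicle control rate.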

For test [2], the target named is T1, Renin (Homo sapiens). In words: Tested for inhibition against human renin at a concentration of 100 uM. In outline: as §1
A further test addresses T2, Renin (Homo sapiens, UniProt P00797).
T2 sequence (P00797 whole entry): T1 sequence (whole entry)
In words: Inhibitory activity against human renin. In outline:
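Partially purified human renal renin with human angiotensinogen partially purified from volunteer plasma (ammonium sulfate fractionation, DEAE-Sephacel). Final mix: 50 mM phosphate pH 7.0, 3 mM EDTA, 3 mM 8-hydroxyquinoline, 0.5 mM PMSF, 0.1% azide, 0.1% BSA, 1% DMSO. Incubation 120 min at 30 °C, stopped on ice. Angiotensin I measured by radioimmunoassay; percent inhibition of vehicle control rate.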

A further test concerns the target Renin (Sus scrofa). In words: Inhibitory activity against porcine renin.
In test [3] the target is T1, Renin (Homo sapiens). As to the kind of experiment: Ratio of inhibitory activity of porcine renin to that of human renin. Conditions: Sus scrofa.
The target of test [4] is T1, Renin (Homo sapiens). In words: Tested for inhibition against human renin at a concentration of 1 uM. In outline:
as §1

For test [5], the target named is T1, Renin (Homo sapiens). As to the kind of experiment: Tested for inhibition against human renin at a concentration of 10 uM. The method, boiled down: as §1

Calls of active or inactive are those of the source. No cut-off for these calls is given here.

In general, inhibition refers to the change of the read-out against control, counted positive when it falls. Turning to `COC(=O)[C@H](CCCCN)N1C(=O)CC[C@@H](NC(=O)OC(C)(C)C)C(=O)N[C@H](Cc2ccccc2)C1=O`, at Renin (Homo sapiens) [1], the inhibition entry is “inactive”.
`CCC(Cc1c[nH]c2ccccc12)NC(=O)[C@H](CCCCN)N1C(=O)CC[C@@H](NC(=O)OC(C)(C)C)C(=O)N[C@H](Cc2ccccc2)C1=O` (some centres not stated) showed an inhibition at Renin (Homo sapiens) [2] of 41%.
For `CC(=O)NCSC[C@@H]1NC(=O)[C@@H](CC(C)C)NC(=O)C(Cc2c[nH]c3ccccc23)NC(=O)[C@@H](CSCNC(C)=O)NC(=O)[C@H](Cc2ccccc2)NC1=O` (stereo in doubt), the inhibition against Renin (Homo sapiens) [2] came out at 56%.
For orientation: IC50 means the point on the concentration scale where inhibition reaches its midpoint. A higher IC50 goes with lower potency. `CC(C)CCNC(=O)C(Cc1c[nH]c2ccccc12)NC(=O)[C@H](CCCCN)N1C(=O)CC[C@@H](NC(=O)OC(C)(C)C)C(=O)N[C@H](Cc2ccccc2)C1=O` (stereo in doubt): the IC50 at Renin turned out to be 210 nM; at Renin (Sus scrofa) it was 8500 nM. For the same compound, the Ratio at Renin (Homo sapiens) [3] was found to be 40.4.
At Renin, `CCNC(=O)[C@H](CC(C)C)NC(=O)C(Cc1c[nH]c2ccccc12)NC(=O)[C@H](CCCCN)N1C(=O)CC[C@@H](NC(=O)OCc2ccccc2)C(=O)N[C@H](Cc2ccccc2)C1=O` (stereo in doubt) showed an IC50 of 850 nM.
Regarding `CC(C)(C)OC(=O)N[C@@H]1CCC(=O)N([C@@H](CCCCN)C(N)=O)C(=O)[C@@H](Cc2ccccc2)NC1=O`, at Renin (Homo sapiens) [1], the inhibition entry is “inactive”.
Turning to `CC[C@@H](C)[C@H](NC(=O)C(Cc1c[nH]c2ccccc12)NC(=O)[C@H](CCCCN)N1C(=O)CC[C@@H](NC(=O)OCc2ccccc2)C(=O)N[C@H](Cc2ccccc2)C1=O)C(=O)NC` (stereo in doubt), the IC50 at Renin turned out to be 810 nM.
`COC(=O)[C@H](CC(C)C)NC(=O)C(Cc1c[nH]c2ccccc12)NC(=O)[C@H](CCCCN)N1C(=O)CSC[C@@H](NC(=O)OCc2ccccc2)C(=O)N[C@H](Cc2ccccc2)C1=O` (stereo in doubt) returned an inhibition at Renin (Homo sapiens) [2] of 53%.
Turning to `COC(=O)[C@H](CC(C)C)NC(=O)C(Cc1c[nH]c2ccccc12)NC(=O)[C@@H](CCCN)N1C(=O)C[C@H](NC(=O)OCc2ccccc2)C(=O)N[C@H](Cc2ccccc2)C1=O` (stereo in doubt), the inhibition result at Renin (Homo sapiens) [1] is “inactive”.
`CC(Cc1c[nH]c2ccccc12)NC(=O)[C@H](CCCCN)N1C(=O)CC[C@@H](NC(=O)OC(C)(C)C)C(=O)N[C@H](Cc2ccccc2)C1=O` (some centres not stated): the inhibition against Renin (Homo sapiens) [2] was 33%.
For `COC(=O)[C@H](CC(C)C)NC(=O)C(Cc1c[nH]c2ccccc12)NC(=O)[C@@H]1CCC(=O)N[C@H](CCCCNC(=O)OCc2ccccc2)C(=O)N[C@@H](Cc2ccccc2)C(=O)N1` (stereo in doubt), the inhibition result at Renin (Homo sapiens) [1] was “inactive”.
As to `CC(C)CCNC(=O)C(Cc1c[nH]c2ccccc12)NC(=O)[C@H](CCCCN)N1C(=O)CC[C@@H](NCC(C)(C)C)C(=O)N[C@H](Cc2ccccc2)C1=O` (stereo in doubt), the IC50 on Renin stood at 63 nM; against Renin (Sus scrofa) it was 7100 nM. For the same compound, the Ratio on Renin (Homo sapiens) [3] came to 113.
Turning to `COC(=O)[C@@H](CCSC)NC(=O)[C@H](CC(C)C)NC(=O)C(Cc1c[nH]c2ccccc12)NC(=O)[C@H](CCCCN)N1C(=O)CC[C@@H](NC(=O)OCc2ccccc2)C(=O)N[C@H](Cc2ccccc2)C1=O` (stereo in doubt), half-maximal inhibition on Renin (IC50) required 290 nM.
Turning to `CC(=O)NCSC[C@H]1NC(=O)[C@H](Cc2ccccc2)NC(=O)CNC(=O)[C@@H](CC(C)C)NC(=O)C(Cc2c[nH]c3ccccc23)NC1=O` (stereo in doubt), the inhibition entry on Renin (Homo sapiens) [1] was “inactive”.
`CNC(=O)[C@H](CC(C)C)NC(=O)C(Cc1c[nH]c2ccccc12)NC(=O)[C@H](CCCCN)N1C(=O)CC[C@@H](NC(=O)OCc2ccccc2)C(=O)N[C@H](Cc2ccccc2)C1=O` (stereo in doubt) showed an IC50 on Renin of 340 nM.
Turning to `CC(C)CCNC(=O)C(Cc1c[nH]c2ccccc12)NC(=O)[C@H](CCCCN)N1C(=O)CC[C@@H](N)C(=O)N[C@H](Cc2ccccc2)C1=O` (stereo in doubt), the IC50 was 710 nM against Renin and 46000 nM against Renin (Sus scrofa). The Ratio on Renin (Homo sapiens) [3] was 64.7.
At Renin, `CC(C)CCNC(=O)C(Cc1c[nH]c2ccccc12)NC(=O)[C@H](CCCCN)N1C(=O)CC[C@@H](NCc2c[nH]c3ccccc23)C(=O)N[C@H](Cc2ccccc2)C1=O` (stereo in doubt) gave a concentration for half-maximal inhibition (IC50) of 1900 nM.
In the case of `CC(=O)NCSC[C@H]1NC(=O)[C@H](Cc2ccccc2)NC(=O)CN(C)C(=O)[C@@H](CC(C)C)NC(=O)C(Cc2c[nH]c3ccccc23)NC1=O` (stereo in doubt), at Renin (Homo sapiens) [1], the inhibition entry is “inactive”.
As for `CC(C)C[C@H]1NC(=O)C(Cc2c[nH]c3ccccc23)NC(=O)[C@@H](CCCCN)N(C(=O)[C@H](Cc2ccccc2)NC(=O)OCc2ccccc2)C1=O` (stereo in doubt), the inhibition result on Renin (Homo sapiens) [1] is “inactive”.
On to `CC(C)CCNC(=O)C(Cc1c[nH]c2ccccc12)NC(=O)[C@H](CCCCN)N1C(=O)CC[C@@H](NC(C)C)C(=O)N[C@H](Cc2ccccc2)C1=O` (stereo in doubt), for which the results for the inhibition on Renin (Homo sapiens) [2] and against Renin (Homo sapiens) [4] were 93% and 30%, respectively.
Take `COC(=O)[C@H](CC(C)C)NC(=O)C(Cc1c[nH]c2ccccc12)NC(=O)[C@H](CCCN)N1C(=O)CC[C@H](NC(=O)OCc2ccccc2)C(=O)N[C@@H](Cc2ccccc2)C1=O` (stereo in doubt): the inhibition at Renin (Homo sapiens) [2] worked out at 42%.
In turn, `COC(=O)[C@H](CCSC)NC(=O)[C@H](CC(C)C)NC(=O)C(Cc1c[nH]c2ccccc12)NC(=O)[C@H](CS)NC(=O)[C@H](Cc1ccccc1)NC(=O)[C@H](CS)NC(=O)OC(C)(C)C` (stereo in doubt) registered an inhibition at Renin (Homo sapiens) [2] of 22%.
For `COC(=O)[C@@H]1CCCN1C(=O)[C@H](CC(C)C)NC(=O)C(Cc1c[nH]c2ccccc12)NC(=O)[C@H](CCCCN)N1C(=O)CC[C@@H](NC(=O)OCc2ccccc2)C(=O)N[C@H](Cc2ccccc2)C1=O` (stereo in doubt), the inhibition at Renin (Homo sapiens) [5] came to 76%.
As for `COC(=O)C(Cc1c[nH]c2ccccc12)NC(=O)[C@H](CCCCN)N1C(=O)CC[C@@H](NC(=O)OCc2ccccc2)C(=O)N[C@H](Cc2ccccc2)C1=O` (stereo in doubt), the inhibition on Renin (Homo sapiens) [2] was found to be 69.2%.
At Renin (Homo sapiens) [2], `COC(=O)[C@H](CC(C)C)NC(=O)C(Cc1c[nH]c2ccccc12)NC(=O)[C@@H](CCCCN)N1C(=O)C[C@H](NC(=O)OCc2ccccc2)C(=O)N[C@H](Cc2ccccc2)C1=O` (stereo in doubt) came in with an inhibition of 32%.
Take `CCC(C)CN[C@@H]1CCC(=O)N([C@@H](CCCCN)C(=O)NC(Cc2c[nH]c3ccccc23)C(=O)NCCC(C)C)C(=O)[C@@H](Cc2ccccc2)NC1=O` (stereo in doubt): at Renin, the IC50 was 130 nM.
Turning to `CC(C)(C)OC(=O)N[C@@H]1CCC(=O)N([C@@H](CCCCN)C(=O)NCCc2c[nH]c3ccccc23)C(=O)[C@@H](Cc2ccccc2)NC1=O`, at Renin (Homo sapiens) [2], the inhibition amounted to 79%.
For the compound `COC(=O)C(CCSC)NC(=O)[C@H](CC(C)C)NC(=O)C(Cc1c[nH]c2ccccc12)NC(=O)[C@H](CCCCN)N1C(=O)CC[C@@H](NC(=O)OCc2ccccc2)C(=O)N[C@H](Cc2ccccc2)C1=O` (stereo in doubt), the 50% inhibitory concentration (IC50) against Renin came out at 450 nM.
On to `CC(=O)NCSC[C@H]1NC(=O)[C@H](Cc2ccccc2)NC(=O)[C@@H]2CCCN2C(=O)[C@@H](CC(C)C)NC(=O)C(Cc2c[nH]c3ccccc23)NC1=O` (stereo in doubt), for which, on Renin (Homo sapiens) [2], the inhibition stood at 38%.
In the case of `CC(C)CCNC(=O)C(Cc1c[nH]c2ccccc12)NC(=O)[C@H](CCCCN)N1C(=O)CC[C@@H](NC(=O)COc2ccccc2)C(=O)N[C@H](Cc2ccccc2)C1=O` (stereo in doubt), the IC50 against Renin worked out at 430 nM; against Renin (Sus scrofa) it was 8200 nM. The Ratio on Renin (Homo sapiens) [3] came out at 19.2.
In the case of `CC(C)(C)CNC(=O)C(Cc1c[nH]c2ccccc12)NC(=O)[C@H](CCCCN)N1C(=O)CC[C@@H](NC(=O)OCc2ccccc2)C(=O)N[C@H](Cc2ccccc2)C1=O` (stereo in doubt), the IC50 against Renin was 1700 nM.
`COC(=O)[C@@H](NC(=O)C(Cc1c[nH]c2ccccc12)NC(=O)[C@H](CCCCN)N1C(=O)CC[C@@H](NC(=O)OCc2ccccc2)C(=O)N[C@H](Cc2ccccc2)C1=O)C1CCCCC1` (stereo in doubt) showed an inhibition against Renin (Homo sapiens) [2] of 67%.
In the case of `CC(C)C[C@H]1NC(=O)C(Cc2c[nH]c3ccccc23)NC(=O)[C@@H](CCCCN)N(C(=O)[C@@H](N)Cc2ccccc2)C1=O` (stereo in doubt), at Renin (Homo sapiens) [1], the inhibition entry is “inactive”.
